Measured values taken from ChEMBL document CHEMBL5230168, “Design, synthesis, and biological evaluation of new arjunolic acid derivatives as anticancer agents” (RSC Med Chem, 2023).
Activity calls are given as the source filed them. The rule behind the calls is not given here.

Experiments:
[1] = Toxicity in Balb/c mouse assessed as piloerection at 50 to 100 mg/kg, ip measured upto 24 hrs by Irwin test; format: organism-based; details: in vivo, dose 50-100 mg/kg
How it was run: (§1)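 Irwin primary observation in female Balb/c mice aged 7–8 weeks, 3 per group. Single i.p. doses of 0.01, 0.1, 1, 5, 10, 50 and 100 mg kg−1 in 0.2% HPMC in saline; vehicle controls observed in parallel, non-blind. Standardized grid including rectal temperature and pupil diameter scored at 15, 30, 60, 120 and 180 min and 24 h, with continuous watch over 0–15 min.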

PANC-1 [2] = assay: Induction of apoptosis in human PANC-1 cells assessed as early apoptotic cells at 1.88 uM incubated for 24 hrs by Annexin V-FITC/PI staining based flow cytometric analysis (reference value: 5.2%); format: functional
How it was run: (§2)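 PANC-1 seeded at 2 × 10^5 cells/well, grown 24 h, then treated 24 h. PI added just before flow cytometry. Quadrant percentages given as mean ± SD of three experiments. Untreated control.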

NCI-H2170 = assay: Cytotoxicity against human NCI-H2170 cells assessed as inhibition of cell growth incubated for 72 hrs by MTT assay; format: functional, cell-based; details: NCI-H2170, 72 h
How it was run: (§3)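 Cells seeded per well (HT-29 4500, PANC-1 4000, SK-MEL-28 3200, A375 1200, A549 2500, H2170 and BJ 10 000) and left 24 h. They were then exposed to increasing concentrations for 72 h and incubated 1 h with MTT 0.5 mg mL−1. Formazan was dissolved in DMSO and absorbance read at 550 nm. IC50 from three independent experiments. Final DMSO ≤0.5%.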

PANC-1 [3] = assay: Induction of apoptosis in human PANC-1 cells assessed as late apoptotic cells at 2.82 uM incubated for 24 hrs by Annexin V-FITC/PI staining based flow cytometric analysis (reference value: 1.1%); format: functional; how it was run: as §2
A-375 = assay: Cytotoxicity against human A-375 cells assessed as inhibition of cell growth incubated for 72 hrs by MTT assay; format: functional, cell-based; details: A-375, 72 h; how it was run: as §3
PANC-1 [4] = assay: Induction of apoptosis in human PANC-1 cells assessed as late apoptotic cells at 0.94 uM incubated for 24 hrs by Annexin V-FITC/PI staining based flow cytometric analysis (reference value: 1.1%); format: functional; how it was run: as §2
PANC-1 [5] = assay: Induction of cell cycle arrest in human PANC-1 cells assessed as decrease in S phase cells at 1.88 uM incubated for 24 hrs by PI staining based flow cytometric analysis (Rvb= 19.8 %); format: functional; design: scale not given: the % may be the effect or the level left
PANC-1 [6] = assay: Induction of apoptosis in human PANC-1 cells assessed as viable cells at 1.88 uM incubated for 24 hrs by Annexin V-FITC/PI staining based flow cytometric analysis (reference value: 89.8%); format: functional; details: read-out: Activity; how it was run: as §2
[7] = Toxicity in Balb/c mouse assessed as loss of traction indication of muscle weakness at 50 to 100 mg/kg, ip measured upto 24 hrs by Irwin test; format: organism-based; details: in vivo, dose 50-100 mg/kg; how it was run: as §1
PANC-1 [8] = assay: Induction of apoptosis in human PANC-1 cells assessed as late apoptotic cells at 1.88 uM incubated for 24 hrs by Annexin V-FITC/PI staining based flow cytometric analysis (reference value: 1.1%); format: functional; how it was run: as §2
PANC-1 [9] = assay: Inhibition of cell migration in human PANC-1 cells incubated upto 72 hrs by scratch wound healing assay; format: functional, cell-based; details: dose 0.47-2.82 µM
How it was run: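 Confluent PANC-1 monolayers (4000 cells/well seeded, 24 h) were scratched with a P200 tip and washed with PBS. Medium with compound or 0.5% DMSO control was added. Wound area imaged by high-content microscopy at 0, 24, 48 and 72 h.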

PANC-1 [10] = assay: Induction of apoptosis in human PANC-1 cells assessed as appearance of apoptotic bodies at 0.47 to 2.82 uM incubated for 24 hrs by Hoechst 33342 staining based fluorescence microscopic analysis; format: functional, cell-based; details: dose 0.47-2.82 µM
How it was run: (§4)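 PANC-1 at 6500 cells/well, pre-incubated 24 h, then treated for 24 h. Washed with PBS and stained with Hoechst 33342 (1 μg mL−1 in PBS) 10 min at 37 °C in the dark. Nuclear morphology imaged by high-content fluorescence microscopy with a DAPI filter. Untreated cells as control.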

PANC-1 [11] = assay: Induction of apoptosis in human PANC-1 cells assessed as viable cells at 2.82 uM incubated for 24 hrs by Annexin V-FITC/PI staining based flow cytometric analysis (reference value: 89.8%); format: functional; details: read-out: Activity; how it was run: as §2
PANC-1 [12] = assay: Induction of apoptosis in human PANC-1 cells assessed as necrotic cells at […] incubated for 24 hrs by Annexin V-FITC/PI staining based flow cytometric analysis (reference value: 3.9%); format: functional; how it was run: as §2
SK-MEL-28 = assay: Cytotoxicity against human SK-MEL-28 cells assessed as inhibition of cell growth incubated for 72 hrs by MTT assay; format: functional, cell-based; details: SK-MEL-28, 72 h; how it was run: as §3
PANC-1 [13] = assay: Induction of apoptosis in human PANC-1 cells assessed as viable cells at 0.94 uM incubated for 24 hrs by Annexin V-FITC/PI staining based flow cytometric analysis (reference value: 89.8%); format: functional; details: read-out: Activity; how it was run: as §2
PANC-1 [14] = assay: Induction of apoptosis in human PANC-1 cells assessed as chromatin condensation at 0.47 to 2.82 uM incubated for 24 hrs by Hoechst 33342 staining based fluorescence microscopic analysis; format: functional, cell-based; details: dose 0.47-2.82 µM; how it was run: as §4
PANC-1 [15] = assay: Induction of apoptosis in human PANC-1 cells assessed as necrotic cells at 2.82 uM incubated for 24 hrs by Annexin V-FITC/PI staining based flow cytometric analysis (reference value: 3.9%); format: functional; how it was run: as §2
[16] = Cytotoxicity against human BJ cells assessed as inhibition of cell growth incubated for 72 hrs by MTT assay; format: toxicity, cell-based; how it was run: as §3
PANC-1 [17] = assay: Induction of cell cycle arrest in human PANC-1 cells assessed as accumulation of cells at G0/G1 phase at 1.88 uM incubated for 24 hrs by PI staining based flow cytometric analysis (Rvb= 51.8 %); format: functional
[18] = Selectivity index, ratio of IC50 for cytotoxicity against human BJ cells to IC50 for cytotoxicity against human PANC-1; format: toxicity, cell-based; details: BJ cells and PANC-1 cells, read-out: Ratio IC50
How it was run: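 Selectivity index: BJ fibroblast IC50 over PANC-1 IC50, both from the 72 h MTT assay with 24 h pre-seeding (10 000 and 4000 cells/well). IC50 from three independent experiments.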

PANC-1 [19] = assay: Induction of cell cycle arrest in human PANC-1 cells assessed as accumulation of cells at G0/G1 phase incubated for 24 hrs by PI staining based flow cytometric analysis; format: functional; details: dose 0.47-2.82 µM
[20] = Toxicity in Balb/c mouse assessed as abnormal gait with rolling at 50 to 100 mg/kg, ip measured upto 24 hrs by Irwin test; format: organism-based; details: in vivo, dose 50-100 mg/kg; how it was run: as §1
PANC-1 [21] = assay: Induction of apoptosis in human PANC-1 cells assessed as late apoptotic cells at […] incubated for 24 hrs by Annexin V-FITC/PI staining based flow cytometric analysis (reference value: 1.1%); format: functional; how it was run: as §2
PANC-1 [22] = assay: Synergistic cytotoxicity against human PANC-1 cells assessed as combination index at 0.12 uM incubated for 72 hrs in the presence of 6 uM gemcitabine by MTT assay; format: functional
HT-29 = assay: Cytotoxicity against human HT-29 cells assessed as inhibition of cell growth incubated for 72 hrs by MTT assay; format: functional, cell-based; details: HT-29, 72 h; how it was run: as §3
[23] = Toxicity in Balb/c mouse assessed as tremor at 50 to 100 mg/kg, ip measured upto 24 hrs by Irwin test; format: organism-based; details: in vivo, dose 50-100 mg/kg; how it was run: as §1

Structure (SMILES): CCOC(=O)[C@]12CCC(C)(C)C[C@H]1C1=CC[C@@H]3[C@@]4(C)C(C=O)=C[C@@](C)(CO)[C@@H]4CC[C@@]3(C)[C@]1(C)CC2
- Activity [1]: Toxic
- Activity (PANC-1 [2]): 7.5%
- IC50 (NCI-H2170): 1330 nM
- Activity (PANC-1 [3]): 3.5%
- IC50 (A-375): 580 nM
- Activity (PANC-1 [4]): 1.2%
- Activity (PANC-1 [5]): 3.7%
- viability at 1.88 µM (PANC-1 [6]): 87.3%
- Activity [7]: Toxic
- Activity (PANC-1 [8]): 2.2%
- inhibition (PANC-1 [9]): Dose-Dependent Effect
- Activity (PANC-1 [10]): inactive
- viability at 2.82 µM (PANC-1 [11]): 84.7%
- Activity (PANC-1 [12]): 2.3%
- IC50 (SK-MEL-28): 580 nM
- viability at 0.94 µM (PANC-1 [13]): 90.4%
- Activity (PANC-1 [14]): inactive
- Activity (PANC-1 [15]): 2%
- IC50 at 72 h [16]: 3060 nM
- Activity (PANC-1 [17]): 70.2%
- selectivity ratio [18]: 6.5
- Activity (PANC-1 [19]): Dose-Dependent Effect
- Activity [20]: Toxic
- Activity (PANC-1 [21]): 1.1%
- CI (PANC-1 [22]): 0.93
- IC50 (HT-29): 510 nM
- Activity [23]: Toxic
